Measurements: article PMC6589987 (Therapeutic Advances in Chronic Disease, 2019)
Entries after “also recorded” stand apart in the source; their conditions may differ. Where two headings read alike, the source gives them in different places.

Columns and labels:
[1] = after subcutaneous injection; cited from earlier work
[2] = cited from earlier work
[3] = Delivered dose and fine particle dose from the Cyclops inhaler; format: physicochemical; conditions: at 4 kPa; laser diffraction
Outline: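 Residue left in the inhaler after each patient inhalation was measured by UV spectrophotometry. Delivered dose was calculated as blister dose minus inhaler residue. Fine particle dose (<5 µm) was measured by laser diffraction at 4 kPa.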

[4] = Plasma levodopa pharmacokinetics after inhaled; format: in vivo, human; conditions: for AUC: inhaled or intranasal
Outline: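 Eight Parkinson's patients, not in the off state, got single morning doses at least 7.5 h after their last home dose, fasting 60 min before to 60 min after. Oral doses were 100/25–250/62.5 mg with decarboxylase inhibitor, normalised to 100 mg. Plasma had glutathione added and was stored at −80°C, then assayed by LC-MS/MS (LOQ 1.0 nmol/l). Half-life came from Cmax and the last concentration.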

[5] = Airway tolerability: spirometry; format: in vivo, human
Outline: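 Eight patients with Parkinson's disease (not off) inhaled dry-powder levodopa by mouth: 30 mg, then 60 mg (2 × 30 mg). At a third visit they took their regular oral levodopa/decarboxylase inhibitor. Visits were ≥7 days apart, in the morning, ≥7.5 h after the last home dose, with no food for 60 min either side. Spirometry (pneumotachograph, ATS/ERS) was done before and ±35 and 100 min after dosing. FEV1 drop >10% from baseline was deemed relevant. Cough and dyspnoea were queried each session (Borg scale).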

[6] = progressed, fluctuating patients; cited from earlier work

Row | SMILES | lag time to onset of effect [1] [min] | plasma levodopa concentration ([2]; 10 min after 100 mg oral levodopa in the fasted state) | absolute bioavailability ([2]; oral immediate-release levodopa combined with a decarboxylase inhibitor) | absolute bioavailability ([2]; oral immediate-release levodopa) | fine particle dose (<5 µm) [3] | AUC ([4]; human, plasma, 30 mg) [ng·h/mL] | AUC ([4]; human, plasma, 60 mg) [ng·h/mL] | half-life ([4]; human, plasma, po, mean elimination half-life time, oral administration of levodopa plus decarboxylase inhibitor) [h] | elimination half-life ([4]; inhaled levodopa, both doses, range and mean) [h] | time by which inhaled levodopa is absorbed faster in the blood plasma than oral ([4]; inhaled vs oral) | relative bioavailability of inhaled levodopa in comparison with oral levodopa ([4]; inhaled without carboxylase inhibitor vs oral with carboxylase inhibitor) [%] | mean elimination half-life time ([4]; oral administration of levodopa plus decarboxylase inhibitor) [h] | change in lung-function parameters (FEV1, FVC, MEF50) ([5]; after inhalation of 30 mg or 60 mg levodopa, spirometry ±35 and 100 min after administration) | tolerability ([5]; after inhalation, 30 and 60 mg) | change in lung-function parameters (FEV1, FVC, MEF50) ([5]; after oral administration of levodopa) | patients experiencing cough or dyspnoea ([5]; during or after inhalation) | increase in levodopa effect compartment concentration giving maximum effect on finger tapping [6] [ng/mL]
1 | CN1CCc2cccc3c2[C@H]1Cc1ccc(O)c(O)c1-3 [apomorphine] | > 20 | – | – | – | – | – | – | – | – | – | – | – | – | – | – | – | –
2 | N[C@@H](Cc1ccc(O)c(O)c1)C(=O)O [levodopa, Levodopa] | – | around 150 ng/ml | approximately 85% | 40–60% | 45 % of the delivered dose | 9.69 | 9.58 | 1.13 ± 0.343 | 0.967 | up to 85 min | 53 | 1.13 | No significant change; also recorded: none of the patients | well tolerated | No significant change | none of the patients | 200 to 400
